The subject of one test is P388. The test can be described thus: Cytotoxicity against mouse P388 cells after 3 days by MTT assay. In kind it is functional, cell-based. Particulars: P388, 72 h. Summed up: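 Mouse lymphocytic leukemia cells grown in Fisher's medium with 10% heat-inactivated FCS at 37 °C, 5% CO2. Seeded at 1500 cells/well in 200 µL cultures, then given compounds in 0.5% DMSO at eight concentrations in triplicate for 3 days. MTT added, formazan dissolved in DMSO and read at 540 nm. IC50 is the concentration giving 50% absorbance reduction versus untreated cells. Assays repeated three times.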
For orientation: Formazan colour is commonly taken as a measure of viable cells.

A further test has as its system HT-29. The test can be described thus: Cytotoxicity against human HT29 cells after 6 days by MTT assay. In kind it is functional, cell-based. Particulars: HT-29, 144 h. Summed up: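 Human colon carcinoma cells from ATCC kept in RPMI 1640 with 10% heat-inactivated FCS at 37 °C, 5% CO2. Plated at 1000 cells/well and exposed 6 days to eight concentrations spanning a 128-fold range, in triplicate, in 0.5% DMSO. Then 1 mg/mL MTT added for 5 h at 37 °C, formazan dissolved in DMSO, read at 540 nm. IC50 is 50% absorbance reduction versus untreated cells. Three repeats.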

This is an account of results in ChEMBL document CHEMBL1157333, “Cytotoxic dihydroagarofuranoid sesquiterpenes from the stem of Microtropis fokienensis” (J Nat Prod, 2006).

SMILES strings stand for the structures. ≈ marks a conversion by molar mass, not a printed value.

Usually IC50 stands for the point on the concentration scale where inhibition reaches its midpoint. A high value points to weaker potency. Regarding `CC(=O)O[C@H]1CC[C@@H](C)[C@]23OC(C)(C)[C@H](C[C@H](OC(=O)c4ccccc4)[C@]12COC(=O)c1ccccc1)[C@H]3OC(C)=O`, the IC50 in the test with P388 came to 0.043 µg/mL (≈ 0.0743 µM); in the test with HT-29 it was 0.071 µg/mL (≈ 0.123 µM).
The corresponding values for `CC(=O)O[C@H]1[C@@H](OC(=O)c2ccccc2)C[C@@H](C)[C@]23OC(C)(C)[C@H](C[C@H](OC(=O)c4ccccc4)[C@]12COC(=O)c1ccccc1)[C@H]3OC(=O)c1ccccc1` [FOKIENAGAROFURAN D] are 0.036 µg/mL (≈ 0.0473 µM) and 0.058 µg/mL (≈ 0.0762 µM).
The like results for `CC(=O)O[C@@H]1[C@H]2C[C@H](OC(=O)c3ccccc3)[C@]3(COC(=O)CC(C)C)[C@@H](OC(C)=O)[C@@H](OC(=O)c4ccccc4)C[C@@H](C)[C@@]13OC2(C)C` were, in that order, 0.051 µg/mL (≈ 0.0751 µM) and 0.082 µg/mL (≈ 0.121 µM).
Take `CO[C@H](C(=O)[C@@H](O)[C@@H](C)O)[C@@H]1Cc2cc3cc(O[C@H]4C[C@@H](O[C@@H]5C[C@@H](O)[C@H](O)[C@@H](C)O5)[C@H](O)[C@@H](C)O4)c(C)c(O)c3c(O)c2C(=O)[C@H]1O[C@H]1C[C@@H](O[C@@H]2C[C@@H](O)[C@@H](O[C@@H]3C[C@](C)(O)[C@H](O)[C@@H](C)O3)[C@@H](C)O2)[C@H](O)[C@@H](C)O1` [PLICAMYCIN]: the IC50 with P388 is 0.06 µg/mL (≈ 0.0553 µM); in the test with HT-29 it was 0.08 µg/mL (≈ 0.0737 µM).
Consider `CC(=O)O[C@@H]1[C@H]2C[C@H](OC(=O)c3ccccc3)[C@]3(COC(=O)c4ccccc4)[C@@H](OC(C)=O)[C@@H](OC(=O)c4ccccc4)C[C@@H](C)[C@@]13OC2(C)C` [FOKIENAGAROFURAN A], for which the half-inhibitory concentration (IC50) came to 0.032 µg/mL (≈ 0.0458 µM) in the test on P388 and 0.054 µg/mL (≈ 0.0773 µM) in the test on HT-29.
